Results: article PMC7127590 (European Journal of Medicinal Chemistry, 2010)
≈ marks a conversion by molar mass, not a printed value. Entries after “also recorded” stand apart in the source; their conditions may differ. Like-named read-outs stand apart in the source and are kept apart here.

Columns and labels:
Type in all cases: cell-based
HeLa cells = assay: cytotoxicity in uninfected HeLa cells; settings: HeLa cell cultures, microscopically detectable alteration of cell morphology
Outline: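 Uninfected HeLa cells were treated with serial dilutions of test compound, run in parallel with the CPE-reduction antiviral assay. Minimum cytotoxic concentration was the lowest concentration causing microscopically detectable alteration of normal cell morphology. CC50 was the 50% cytotoxic concentration, measured as cell viability by the colorimetric formazan-based MTS assay.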

Escherichia coli = assay: MIC by tube dilution, E. coli; settings: 24 h, read-out: pMICec (Eq. (3)) Obs.
Outline: (§1)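 Tube-dilution MIC. Test compound was dissolved in DMSO at 100 μg/mL, then serially diluted in double-strength nutrient broth (I.P.). Tubes were incubated at 37 °C for 24 h. MIC was the lowest concentration that inhibited microbial growth. MIC values were converted to pMIC for QSAR.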

Candida albicans = assay: MIC by tube dilution, C. albicans; settings: 48 h
Bacillus subtilis = assay: MIC by tube dilution, B. subtilis; settings: 24 h, read-out: pMICbs (Eq. (2)) Obs.
Outline: as §1

Staphylococcus aureus = assay: MIC by tube dilution, S. aureus; settings: 24 h, read-out: pMICsa (Eq. (1)) Obs.
Outline: as §1

[1] = system: S. aureus, B. subtilis, E. coli, C. albicans and A. niger; assay: average antimicrobial activity
Outline: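 Tube-dilution MIC with test compound dissolved in DMSO at 100 μg/mL. Bacteria grew in double-strength nutrient broth at 37 °C for 24 h. C. albicans grew in Sabouraud dextrose broth at 37 °C for 48 h, and A. niger in the same broth at 25 °C for 7 days. MIC was the lowest growth-inhibiting concentration, converted to pMIC. pMICam = mean of the five pMIC values.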

[2] = system: Vesicular stomatitis virus
B. subtilis = assay: MBC determination, B. subtilis; settings: static when MBC 3-fold higher than MIC
Outline: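 100 μL of culture from each tube that stayed clear in the MIC test was subcultured on fresh medium. MBC was the lowest compound concentration producing a 99.9% end-point reduction.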

[3] = read-out: pMICca (Eq. (4)) Obs.
[4] = read-out: pMICam (Eq. (9)) Obs.
[5] = read-out: pMICam MLR (Eq. (10)) Obs.

| Structure (SMILES) | Cytotoxicity Minimum cytotoxic conc. (HeLa cells) | MIC (Escherichia coli) | MIC (Candida albicans; [3]) | MIC (Bacillus subtilis) | MIC (Staphylococcus aureus) | MIC [1, 4] | MIC [1, 5] | antiviral activity against Vesicular stomatitis virus (VSV), in words [2] | MIC (Candida albicans; read-out: pMICca) | bacteriostatic/bactericidal action against B. subtilis (B. subtilis) |
| --- | --- | --- | --- | --- | --- | --- | --- | --- | --- | --- |
| Nc1ncnc2c1ncn2C[C@H](O)CO [(S)-DHPA, reference compound] | >250 µM | – | – | – | – | – | – | – | – | – |
| CCCCCCCCCCCC(=O)N/N=C/c1ccccc1 [Compound 1] | – | 41.7 µM (≈ 12.6 µg/mL) | 61.7 µM (≈ 18.6 µg/mL) | 50.1 µM (≈ 15.2 µg/mL) | 41.7 µM (≈ 12.6 µg/mL) | 50.1 µM (≈ 15.2 µg/mL) | 50.1 µM (≈ 15.2 µg/mL) | – | – | – |
| CCCCCCCCCCCCCC(=O)N/N=C/c1ccccc1 [Compound 2] | – | 43.7 µM (≈ 14.4 µg/mL) | 57.5 µM (≈ 19 µg/mL) | 38 µM (≈ 12.6 µg/mL) | 38 µM (≈ 12.6 µg/mL) | 45.7 µM (≈ 15.1 µg/mL) | 45.7 µM (≈ 15.1 µg/mL) | – | – | – |
| CCCCCCCCCCCCCCCC(=O)N/N=C/c1ccccc1 [Compound 3] | – | 31.6 µM (≈ 11.3 µg/mL) | 17.4 µM (≈ 6.23 µg/mL) | 34.7 µM (≈ 12.4 µg/mL) | 34.7 µM (≈ 12.4 µg/mL) | 38.9 µM (≈ 13.9 µg/mL) | 38.9 µM (≈ 13.9 µg/mL) | – | – | – |
| CCCCCCCCCCCCCCCCCC(=O)N/N=C/c1ccccc1 [Compound 4] | – | 16.2 µM (≈ 6.27 µg/mL) | 8.13 µM (≈ 3.14 µg/mL) | 32.4 µM (≈ 12.5 µg/mL) | 32.4 µM (≈ 12.5 µg/mL) | 24.5 µM (≈ 9.49 µg/mL) | 24.5 µM (≈ 9.49 µg/mL) | – | – | – |
| C/C=C/C=C/C(=O)N/N=C/c1ccccc1 [Compound 5] | – | 58.9 µM (≈ 12.6 µg/mL) | 117 µM (≈ 25.2 µg/mL) | 58.9 µM (≈ 12.6 µg/mL) | 58.9 µM (≈ 12.6 µg/mL) | 58.9 µM (≈ 12.6 µg/mL) | 58.9 µM (≈ 12.6 µg/mL) | – | – | – |
| O=C(/C=C/c1ccccc1)N/N=C/c1ccccc1 [Compound 6] | – | 50.1 µM (≈ 12.5 µg/mL) | 12.6 µM (≈ 3.15 µg/mL) | 50.1 µM (≈ 12.5 µg/mL) | 50.1 µM (≈ 12.5 µg/mL) | 33.1 µM (≈ 8.29 µg/mL) | 33.1 µM (≈ 8.29 µg/mL) | – | – | – |
| Cc1cccc(C(=O)N/N=C/c2ccccc2)c1 [Compound 7] | – | 52.5 µM (≈ 12.5 µg/mL) | 13.2 µM (≈ 3.14 µg/mL) | 52.5 µM (≈ 12.5 µg/mL) | 52.5 µM (≈ 12.5 µg/mL) | 34.7 µM (≈ 8.26 µg/mL) | 34.7 µM (≈ 8.26 µg/mL) | – | – | – |
| Cc1ccc(C(=O)N/N=C/c2ccccc2)cc1 [Compound 8] | – | 52.5 µM (≈ 12.5 µg/mL) | 45.7 µM (≈ 10.9 µg/mL) | 52.5 µM (≈ 12.5 µg/mL) | 52.5 µM (≈ 12.5 µg/mL) | 38.9 µM (≈ 9.27 µg/mL) | 38.9 µM (≈ 9.27 µg/mL) | – | – | – |
| COc1cc(OC)cc(C(=O)N/N=C/c2ccccc2)c1 [Compound 9] | 100 µg/mL | 43.7 µM (≈ 12.4 µg/mL) | 11 µM (≈ 3.12 µg/mL) | 43.7 µM (≈ 12.4 µg/mL) | 43.7 µM (≈ 12.4 µg/mL) | 28.8 µM (≈ 8.2 µg/mL) | 28.8 µM (≈ 8.2 µg/mL) | active; also recorded: antiviral potential | – | – |
| O=C(N/N=C/c1ccccc1)c1cc([N+](=O)[O-])cc([N+](=O)[O-])c1 [Compound 10] | – | 39.8 µM (≈ 12.5 µg/mL) | 20 µM (≈ 6.27 µg/mL) | 39.8 µM (≈ 12.5 µg/mL) | 39.8 µM (≈ 12.5 µg/mL) | 30.2 µM (≈ 9.49 µg/mL) | 30.2 µM (≈ 9.49 µg/mL) | – | 20 µM (≈ 6.27 µg/mL) | – |
| CCCCCCCCCCCC(=O)N/N=C/c1ccccc1Cl [Compound 11] | – | 15.8 µM (≈ 5.34 µg/mL) | 18.6 µM (≈ 6.27 µg/mL) | 37.2 µM (≈ 12.5 µg/mL) | 37.2 µM (≈ 12.5 µg/mL) | 27.5 µM (≈ 9.28 µg/mL) | 27.5 µM (≈ 9.28 µg/mL) | – | – | – |
| CCCCCCCCCCCCCC(=O)N/N=C/c1ccccc1Cl [Compound 12] | – | 33.9 µM (≈ 12.4 µg/mL) | 75.9 µM (≈ 27.7 µg/mL) | 33.9 µM (≈ 12.4 µg/mL) | 33.9 µM (≈ 12.4 µg/mL) | 46.8 µM (≈ 17.1 µg/mL) | 46.8 µM (≈ 17.1 µg/mL) | – | – | – |
| CCCCCCCCCCCCCCCC(=O)N/N=C/c1ccccc1Cl [Compound 13] | – | 31.6 µM (≈ 12.4 µg/mL) | 7.94 µM (≈ 3.12 µg/mL) | 32.4 µM (≈ 12.7 µg/mL) | 31.6 µM (≈ 12.4 µg/mL) | 26.9 µM (≈ 10.6 µg/mL) | 26.9 µM (≈ 10.6 µg/mL) | – | – | active bactericidal agents |
| CCCCCCCCCCCCCCCCCC(=O)N/N=C/c1ccccc1Cl [Compound 14] | – | 29.5 µM (≈ 12.4 µg/mL) | 14.8 µM (≈ 6.23 µg/mL) | 29.5 µM (≈ 12.4 µg/mL) | 29.5 µM (≈ 12.4 µg/mL) | 28.8 µM (≈ 12.1 µg/mL) | 28.8 µM (≈ 12.1 µg/mL) | – | – | active bactericidal agents |
| C/C=C/C=C/C(=O)N/N=C/c1ccccc1Cl [Compound 15] | – | 50.1 µM (≈ 12.5 µg/mL) | 25.1 µM (≈ 6.25 µg/mL) | 50.1 µM (≈ 12.5 µg/mL) | 50.1 µM (≈ 12.5 µg/mL) | 39.8 µM (≈ 9.9 µg/mL) | 39.8 µM (≈ 9.9 µg/mL) | – | – | – |
| O=C(/C=C/c1ccccc1)N/N=C/c1ccccc1Cl [Compound 16] | – | 43.7 µM (≈ 12.4 µg/mL) | 17.4 µM (≈ 4.95 µg/mL) | 43.7 µM (≈ 12.4 µg/mL) | 43.7 µM (≈ 12.4 µg/mL) | 30.2 µM (≈ 8.6 µg/mL) | 30.2 µM (≈ 8.6 µg/mL) | – | 17.4 µM (≈ 4.95 µg/mL) | – |
| Cc1cccc(C(=O)N/N=C/c2ccccc2Cl)c1 [Compound 17] | – | 45.7 µM (≈ 12.5 µg/mL) | 45.7 µM (≈ 12.5 µg/mL) | 45.7 µM (≈ 12.5 µg/mL) | 45.7 µM (≈ 12.5 µg/mL) | 42.7 µM (≈ 11.6 µg/mL) | 42.7 µM (≈ 11.6 µg/mL) | – | – | – |
| Cc1ccc(C(=O)N/N=C/c2ccccc2Cl)cc1 [Compound 18] | – | 45.7 µM (≈ 12.5 µg/mL) | 24.5 µM (≈ 6.69 µg/mL) | 45.7 µM (≈ 12.5 µg/mL) | 45.7 µM (≈ 12.5 µg/mL) | 35.5 µM (≈ 9.68 µg/mL) | 35.5 µM (≈ 9.68 µg/mL) | – | 24.5 µM (≈ 6.69 µg/mL) | – |
| COc1cc(OC)cc(C(=O)N/N=C/c2ccccc2Cl)c1 [Compound 19] | 100 µg/mL | 38.9 µM (≈ 12.4 µg/mL) | 9.77 µM (≈ 3.12 µg/mL) | 38.9 µM (≈ 12.4 µg/mL) | 38.9 µM (≈ 12.4 µg/mL) | 27.5 µM (≈ 8.78 µg/mL) | 27.5 µM (≈ 8.78 µg/mL) | active; also recorded: antiviral potential | – | – |
| O=C(N/N=C/c1ccccc1Cl)c1cc([N+](=O)[O-])cc([N+](=O)[O-])c1 [Compound 20] | – | 35.5 µM (≈ 12.4 µg/mL) | 8.91 µM (≈ 3.11 µg/mL) | 35.5 µM (≈ 12.4 µg/mL) | 35.5 µM (≈ 12.4 µg/mL) | 25.1 µM (≈ 8.76 µg/mL) | 25.1 µM (≈ 8.76 µg/mL) | – | – | – |
| NC(=O)c1ncn([C@@H]2O[C@H](CO)[C@@H](O)[C@H]2O)n1 [Ribavirin, reference compound] | >250 µM | – | – | – | – | – | – | – | – | – |
